Rpn11 block = inhibitors of human proteasome Rpn11; inhibition, % at 20 µM; AID 588493; 0.59% of 360,000 active; human 26S proteasome, Ub4-pepOG fluorescence polarization; 20S core pre-blocked with epoxomicin;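 active = inhibition at 20 µM, scaled to each plate's controls, above about 33%, limit read from the data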
SUMO1-SIM PPI = modulators of human SUMO1-mediated protein-protein interactions. P63165. SUMO1 binding to a labelled peptide, TR-FRET, 1 h. inhibition, % at 20 µM. 0.33% of 360,000 active. AID 602429; in the data active = inhibition above about 37%
LMPTP inh = LMPTP (human) inhibition; recombinant LMPTP-A, OMFP fluorogenic substrate, fluorescence intensity; inhibition, % at 20 µM; 0.22% of 360,000 active; AID 651560;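 active = compounds that cut the enzyme signal by at least half of the control window in the single-dose screen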;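 note: plate controls were DMSO wells with enzyme plus substrate for no effect and substrate without enzyme for full effect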
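Test system – LMPTP-A phosphatase enzyme · Quantity – 0.625 nM LMPTP-A final · Reagent – OMFP substrate, 400 µM final · Dosing – one test concentration per compound, 20 µM, with 3% DMSO overall · Timing – 50 min enzyme reaction at room temperature, protected from light · Detection – fluorescence intensity · Controls – substrate-only low control, DMSO enzyme-plus-substrate high control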
STEP inh = STEP (human) phosphatase inhibition; P54829; recombinant STEP, OMFP fluorogenic substrate, fluorescence; inhibition, % at 20 µM; 0.25% of 360,000 active;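 active = inhibition at 20 µM, scaled per plate between control wells, above about 37%, limit read from the data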;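 note: 0% = DMSO with enzyme and substrate and 100% = substrate only without enzyme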
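Material: STEP (striatal-enriched tyrosine phosphatase) enzyme, cell-free | Medium: 50 mM Bis-Tris pH 6.0 with 2.5 mM DTT and 0.005% Tween 20 | Read-out: Percent inhibition scaled to no-enzyme and uninhibited-enzyme controls, plate-pattern corrected | Signal: Fluorescence read at 480 nm ex / 540 nm em | Times: 20 min reaction, room temperature, in the dark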
Scp-1 inhibitor = Scp-1 (human) phosphatase inhibition | inhibition, % at 20 µM | 0.88% of 340,000 active | Q9GZU7 | Recombinant Scp1, phosphopeptide, malachite green phosphate absorbance | AID 493091;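 active = inhibition above about 50% at 20 µM, limit read from the data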;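 note: plate controls were DMSO wells with enzyme for no effect and wells lacking enzyme for full effect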
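Test system: SCP-1 phosphatase catalytic domain, residues 76-261 | Compound dosing: One concentration, 20 µM, with 1.0% DMSO | Schedule: 45 min room-temperature reaction, 5 min colour, 30 min stabiliser | Detection: Absorbance at 630 nm | Read-out basis: % inhibition of SCP-1 phosphate liberation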
DNMT1 inh = blocks human DNA methyltransferase DNMT1 | DNMT1 molecular beacon, Hinp1I cleavage, fluorescence | inhibition (reported as % activation of signal), % at 10 µM | 0.83% of 360,000 active; in the data active = inhibition above about 50%
Target sequence (P26358 504-1616 limits assumed): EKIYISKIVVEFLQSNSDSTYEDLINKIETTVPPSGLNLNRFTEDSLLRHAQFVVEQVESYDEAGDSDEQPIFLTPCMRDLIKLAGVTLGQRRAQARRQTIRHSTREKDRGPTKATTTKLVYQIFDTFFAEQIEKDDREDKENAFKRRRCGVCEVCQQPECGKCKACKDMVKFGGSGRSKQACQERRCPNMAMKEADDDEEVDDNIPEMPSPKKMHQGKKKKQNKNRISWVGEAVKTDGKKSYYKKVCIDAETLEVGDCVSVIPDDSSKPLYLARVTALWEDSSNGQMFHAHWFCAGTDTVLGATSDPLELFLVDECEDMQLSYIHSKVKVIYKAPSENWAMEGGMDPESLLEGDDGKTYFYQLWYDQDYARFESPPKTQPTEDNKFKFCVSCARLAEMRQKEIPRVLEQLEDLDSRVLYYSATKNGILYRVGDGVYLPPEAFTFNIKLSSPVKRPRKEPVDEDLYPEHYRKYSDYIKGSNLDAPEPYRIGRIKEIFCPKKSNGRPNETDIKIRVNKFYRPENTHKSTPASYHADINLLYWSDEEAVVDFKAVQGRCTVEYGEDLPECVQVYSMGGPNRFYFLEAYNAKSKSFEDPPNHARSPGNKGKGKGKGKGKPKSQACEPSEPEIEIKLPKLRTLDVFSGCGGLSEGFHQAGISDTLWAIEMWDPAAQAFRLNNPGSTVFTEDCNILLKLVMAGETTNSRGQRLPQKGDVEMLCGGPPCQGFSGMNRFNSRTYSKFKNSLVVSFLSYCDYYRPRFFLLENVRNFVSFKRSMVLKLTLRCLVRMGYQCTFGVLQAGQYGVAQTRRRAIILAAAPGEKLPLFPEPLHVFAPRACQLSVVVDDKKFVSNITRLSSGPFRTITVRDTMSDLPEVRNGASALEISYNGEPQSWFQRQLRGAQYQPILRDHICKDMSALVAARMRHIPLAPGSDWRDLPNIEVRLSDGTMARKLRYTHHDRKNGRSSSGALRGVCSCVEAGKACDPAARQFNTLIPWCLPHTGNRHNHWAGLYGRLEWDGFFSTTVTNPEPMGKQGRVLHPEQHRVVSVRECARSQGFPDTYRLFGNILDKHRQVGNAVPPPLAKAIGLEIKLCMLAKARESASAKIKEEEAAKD
* hit, by the source's call; x = no result given. A selection: hits, their analogues and other compounds. The true share with any hit is near 2.3%.

SMILES | Rpn11 block | SUMO1-SIM PPI | LMPTP inh | STEP inh | Scp-1 inhibitor | DNMT1 inh
CCN(c1ccc(C)c(C)c1)S(=O)(=O)c1ccc2c(c1)CCN2C(=O)CCC(=O)O | -2 | 47* | 0 | 2 | -7 | -2
O=C(COC(=O)c1ccco1)Nc1ccc2[nH]c(=O)[nH]c2c1 | -5 | 51* | 0 | -3 | -5 | 1
Cc1ccc(S(=O)(=O)NCC(=O)N(CC(=O)NCc2ccco2)Cc2ccccc2)cc1 | 5 | 2 | 0 | 0 | -7 | -1
O=C1C=CC(=O)c2c(O)c(N3CCN(CCO)CC3)c(Cl)c(O)c21 | -82 | 91* | 76* | 27 | 73* | 103*
COc1ccc(-c2cc(=O)c3c(C)cc(O)cc3o2)cc1 | 33 | 45* | 18 | 3 | 47 | 8
COc1cc(/C=N/NC(=O)c2nnn(-c3nonc3N)c2C(C)C)ccc1OCc1ccccc1 | -2 | -3 | 6 | 2 | -7 | -15
Cc1csc(N/N=C/c2ccc([N+](=O)[O-])cc2)n1 | 1 | -27 | 2 | 1 | -9 | -8
Fc1ccc(N2N=C(c3cccs3)CC2c2ccccc2)cc1 (configuration not stated) | 63* | -3 | 4 | 0 | -5 | 1
Cn1c(SCC(=O)Nc2ccc3nc(SCC(=O)N4CCCC4)sc3c2)nnc1-c1ccccc1 | x | x | x | x | 102* | x
Cc1ccc(OCc2nnc(SC(C)C(=O)O)n2-c2ccccc2)cc1 (configuration not stated) | 4 | -4 | 0 | -3 | -5 | 1
CSc1nc2n(n1)C(c1cccc(F)c1)C(C(=O)Nc1ccc(C)cc1C)=C(C)N2 (configuration not stated) | 1 | -1 | -3 | -8 | -12 | 38
O=C(Nc1ccc(-c2nc3ccccc3[nH]2)cc1)c1ccco1 | 5 | 6 | 3 | 12 | 0 | -2
O=c1[nH][nH]c(=S)n1C1CCCCC1 | x | x | x | x | 72* | x
CC1=C(C(=O)OC2CCCC(C)C2)C(c2ccccc2)NC(=O)N1 (configuration not stated) | -3 | 1 | 1 | -1 | -5 | 4
O=C(COC(=O)c1ccc(Br)o1)Nc1ccc2[nH]c(=O)[nH]c2c1 | 5 | 39* | -1 | 2 | 1 | 8
Nc1nc(-c2ccc(Oc3ccccc3)cc2)c(CC(=O)O)s1 | x | -22 | 1 | 0 | -4 | -13
CCn1c(C)[n+](CC(O)COCC2CC=CCC2)c2ccccc21 (configuration not stated) | -2 | 0 | 0 | -3 | 86* | -1
CCOC(=O)[C@H]1[C@H]2COc3ccc(Br)cc3[C@@H]2N2C(=O)CN(Cc3ccc(F)cc3)C(=O)[C@@]12C | 7 | 4 | 0 | 0 | -9 | -2
OC(COc1ccc(CNCCc2ccccc2F)cc1)CN1CCCCC1 (configuration not stated) | -4 | 0 | 2 | -2 | 3 | -5
O=C(c1ccccc1)c1c2c(cc3sc4ccccc4[n+]13)-c1cccc3cccc-2c13 | -43 | -18 | 69* | 3 | -4 | 58*
Cc1[nH]ccc(=O)c1Cc1c(Cl)cccc1Cl | -6 | 0 | 78* | -1 | -6 | -2
O=C(Nc1ccc([N+](=O)[O-])cc1Cl)c1cc(Cl)ccc1O | -1 | 14 | 72* | 4 | 35 | -5
O=C(NCCCN1CCOCC1)c1sc2cc([N+](=O)[O-])ccc2c1Cl | -4 | -26 | 3 | 93* | -1 | -10
CCOc1cc(/C=C2/C(=N)N3C(=NC2=O)SN=C3S(C)(=O)=O)ccc1OC(=O)c1ccco1 | 62* | -8 | -1 | 0 | 30 | 9
COC(=O)C1=C(COc2ccccc2)NC(=O)NC1c1ccc(Cl)cc1 (configuration not stated) | x | x | x | x | 22 | x
SMILES | Rpn11 block | SUMO1-SIM PPI | LMPTP inh | STEP inh | Scp-1 inhibitor | DNMT1 inh
Cc1cc(N2CCCC2=O)ccc1S(=O)(=O)NC1CCCCC1 | 0 | 5 | -1 | -2 | 3 | 0
COc1ccccc1C(=O)NNC(=O)C1CCCO1 (configuration not stated) | 6 | 6 | 0 | -1 | 10 | 2
Cc1ccc(NC(=O)CN2C(=O)S/C(=C/c3ccc(-c4cccc(C(=O)O)c4)o3)C2=O)cc1 | x | 17 | 64* | 40* | 65* | 56*
C=CC(=O)NC(NC(=O)C=C)c1ccccc1F | 6 | 2 | 0 | 1 | -9 | 1
Nc1c(C=C2C=CC(=O)C=C2)c(=O)nc2sc(CC(=O)N3CCCCC3)nn12 | 11 | -5 | 0 | 0 | 9 | 5
CCn1ncc(N2CCOCC2)c(Cl)c1=O | 0 | -4 | 0 | -1 | -10 | -1
c1ccc2c(NCCc3c[nH]c4ccccc34)c3ccccc3nc2c1 | -12 | -44 | 57* | 3 | -8 | 72*
COc1ccc(N2CCN(S(=O)(=O)c3ccc(C(=O)NC4CCCC4)cc3)CC2)cc1 | -2 | 51* | -2 | -3 | -2 | 9
Cc1ccc(NC(=O)c2ccc(OC(=O)CCN3C(=O)c4ccccc4C3=O)cc2)cc1 | 2 | 21 | 0 | 10 | 0 | 50*
Nc1nccnc1C(=O)OCC(=O)Nc1ccc2[nH]c(=O)[nH]c2c1 | -34 | 80* | 3 | 2 | 10 | 2
Cc1cn(-c2cc(NC(=O)c3ccc(C)c(NC(=O)c4cccc(-c5cn[nH]c(=O)c5)c4)c3)cc(C(F)(F)F)c2)cn1 | 107* | 73* | -1 | 2 | 5 | 4
N=c1c(C(=O)NCc2ccco2)cc2c(=O)n3ccccc3nc2n1CCc1ccccc1 | -37 | -7 | 55* | -1 | 1 | 27
CN(C)c1nc(N)nc(/C(C#N)=C/C2CC3C=CC2C3)n1 (configuration not stated) | 1 | 4 | 67* | 0 | -3 | -7
COC(=O)c1ccc(C)c(NC(=O)CCSc2ccc(C)cc2)c1 | -2 | 1 | 0 | 3 | -2 | 1
C=CCc1cc(/C=C2/NC(=O)NC2=O)cc(OCC)c1O | 4 | -13 | 1 | 2 | -11 | -3
O=C(O)c1csc(N/N=C/c2ccc(Br)cc2)n1 | 4 | 5 | 59* | -1 | -1 | 13
COc1ccc(CNC(=O)COC(=O)[C@@H]2CCCN2C(=O)c2cccs2)cc1 | 1 | -7 | -1 | 0 | -12 | -4
Cc1cc(C)c(S(C)(=O)=O)c(NN)n1 | 3 | 0 | -1 | 2 | -6 | -1
CCC(CO)Oc1cc(NC(=O)c2cccc(OC)c2)c2ncn(C(C)C)c2c1 (configuration not stated) | 33 | 61* | 0 | 4 | 1 | -25
